Measurements taken from ChEMBL document CHEMBL3525942, “Disposition and metabolism of [14C]SB-649868, an orexin 1 and 2 receptor antagonist, in humans” (Drug Metab Dispos, 2011).

Legend:
Homo sapiens [1] = assay: AUC (0 to t) in human plasma treated with [14C]SB-649868 at 30 mg, po single dose; type: ADME, organism-based; set-up: dosed compound name [14C]SB-649868; settings: in vivo
Outline: (§1)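 Eight healthy men given one oral 30 mg [14C] capsule. Plasma sampled 0.25–96 h. Parent measured in 50 µl plasma after acetonitrile precipitation with deuterated internal standard, by HPLC-MS/MS (positive-ion MRM). Calibration 5–5000 ng/ml, 1/x2 weighted. Noncompartmental analysis: t1/2 = ln2/λz, linear-up/log-down trapezoid AUC, CL/F = Dose/AUC0-inf.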

[2] = Drug level in human urine treated with [14C]SB-649868 at 30 mg, po single dose after 0 to 72 hrs by HPLC-MSn analysis; settings: in vivo, 0-72 h
Plasma [3] = assay: Drug level in human plasma assessed as radioactivity treated with [14C]SB-649868 at 30 mg, po single dose after 48 hrs by HPLC-MSn analysis; type: ADME, organism-based; set-up: dosed compound name [14C]SB-649868; settings: in vivo
Outline: (§2)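 Plasma taken 3, 12, 24 and 48 h after one oral 30 mg [14C] dose, extracted, and run on radio-HPLC: C8 column, 45 mM ammonium acetate pH 3.8 and acetonitrile gradient, 1 ml/min. Fractions collected into scintillant plates and counted 5 min. Extraction recovery measured; data corrected when recovery was <85%. Values are % of plasma radioactivity, BQL 1%; n=7 at 3 and 12 h.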

[4] = Drug level in human feces treated with [14C]SB-649868 at 30 mg, po single dose by HPLC-MSn analysis; settings: in vivo
Plasma [5] = assay: Drug level in human plasma assessed as radioactivity treated with [14C]SB-649868 at 30 mg, po single dose after 24 hrs by HPLC-MSn analysis; type: ADME, organism-based; set-up: dosed compound name [14C]SB-649868; settings: in vivo; outline: as §2
Homo sapiens [6] = assay: Apparent half life in human plasma treated with [14C]SB-649868 at 30 mg, po single dose; type: ADME, organism-based; set-up: dosed compound name [14C]SB-649868; settings: in vivo; outline: as §1
Plasma [7] = assay: Drug level in human plasma assessed as radioactivity treated with [14C]SB-649868 at 30 mg, po single dose after 12 hrs by HPLC-MSn analysis; type: ADME, organism-based; set-up: dosed compound name [14C]SB-649868; settings: in vivo; outline: as §2
[8] = Terminal phase half life in human at 10 to 60 mg; type: ADME, organism-based; set-up: dosed compound name [14C]SB-649868; settings: in vivo, read-out: Compound recovery (converted)
Homo sapiens [9] = assay: Tmax in human plasma treated with [14C]SB-649868 at 30 mg, po single dose; type: ADME, organism-based; set-up: dosed compound name [14C]SB-649868; settings: in vivo; outline: as §1
Plasma [10] = assay: Drug level in human plasma assessed as radioactivity treated with [14C]SB-649868 at 30 mg, po single dose after 3 hrs by HPLC-MSn analysis; type: ADME, organism-based; set-up: dosed compound name [14C]SB-649868; settings: in vivo; outline: as §2
Homo sapiens [11] = assay: AUC (0 to infinity) in human plasma treated with [14C]SB-649868 at 30 mg, po single dose; type: ADME, organism-based; set-up: dosed compound name [14C]SB-649868; settings: in vivo; outline: as §1
Homo sapiens [12] = assay: Cmax in human plasma treated with [14C]SB-649868 at 30 mg, po single dose; type: ADME, organism-based; set-up: dosed compound name [14C]SB-649868; settings: in vivo; outline: as §1
[13] = Elimination half life in dog; type: ADME, organism-based, Canis lupus familiaris; set-up: dosed compound name [14C]SB-649868; settings: in vivo, read-out: Compound recovery
Plasma [14] = assay: Drug recovery in human plasma at 30, po single dose after 48 hrs by HPLC-MSn analysis; type: ADME, organism-based; set-up: dosed compound name [14C]SB-649868; outline: as §2
Homo sapiens [15] = assay: Apparent oral clearance in human plasma treated with [14C]SB-649868 at 30 mg, po single dose; type: ADME, organism-based; set-up: dosed compound name [14C]SB-649868; settings: in vivo; outline: as §1
[16] = Elimination half life in rat; type: ADME, organism-based; set-up: dosed compound name [14C]SB-649868; settings: in vivo, read-out: Compound recovery
Plasma [17] = assay: Drug recovery in human plasma at 30, po single dose after 3 hrs by HPLC-MSn analysis; type: ADME, organism-based; set-up: dosed compound name [14C]SB-649868; outline: as §2

SMILES: Cc1nc(C(=O)N2CCCC[C@H]2CNC(=O)c2cccc3occc23)c(-c2ccc(F)cc2)s1 [SB-649868]
- Compound recovery (Homo sapiens [1]): 8200 ng·h/mL
- Compound recovery [2]: Below quantification limit
- Compound recovery (Plasma [3]): < 1
- Compound recovery [4]: Below quantification limit
- Compound recovery (Plasma [5]): 9.8%
- Compound recovery (Homo sapiens [6]): 4.8 h
- Compound recovery (Plasma [7]): 33.2%
- half-life [8]: 2.2 h
- Compound recovery (Homo sapiens [9]): 4 h
- Compound recovery (Plasma [10]): 67.7%
- Compound recovery (Homo sapiens [11]): 8300 ng·h/mL
- Compound recovery (Homo sapiens [12]): 1.2 µg/mL
- half-life [13]: < 1 h
- Compound recovery (Plasma [14]): 34%
- Compound recovery (Homo sapiens [15]): 3610 mL/h
- half-life [16]: < 1 h
- Compound recovery (Plasma [17]): 97%
